Data published in ChEMBL document CHEMBL3351780, “Novel hybrids of metronidazole and quinolones: synthesis, bioactive evaluation, cytotoxicity, preliminary antimicrobial mechanism and effect of metal ions on their transportation by human serum albumin” (Eur J Med Chem, 2014).
Converted amounts (≈) assume the structure as drawn. The source made the active and inactive calls. The calls are words filed in the database; no cut-off is given here.

Columns and labels:
Bacillus spizizenii = experiment: Antibacterial activity against Bacillus subtilis ATCC 6633 by two-fold serial dilution method; format: functional
Outline: (§1)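 Standard two-fold serial dilution in 96-well microtest plates following NCCLS. Top dilutions printed as 32, 16, 8, 4, 2, 1, 0.5 ug/mL. Wells inoculated and held at 37 °C for 24 h. Growth judged visually and by spectrophotometer, in triplicate. MIC is the lowest concentration giving complete growth inhibition.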

[1] = Antibacterial activity against Eberthella typhosa by two-fold serial dilution method; format: functional
Outline: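 MIC read as the lowest concentration giving complete growth inhibition. Two-fold serial dilutions were made in 96-well plates following NCCLS, giving a series down to 0.5 µg/mL (…32, 16, 8, 4, 2, 1, 0.5). Plates were inoculated and incubated at 37 °C for 24 h. A DMSO-with-inoculum control without drug was included. Growth was monitored visually and spectrophotometrically, in triplicate.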

Cyberlindnera jadinii = experiment: Antifungal activity against Candida utilis after 24 hrs by microbroth dilution method; format: functional; conditions: Williopsis jadinii
Outline: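 Spore suspension prepared in sterile distilled water from one-day-old cultures on Sabouraud agar, final 1-5 x 10^3 spores/mL. Compounds were serially diluted in RPMI 1640 to give eleven dilutions. Incubation at 35 °C for 24 h. Growth read visually and spectrophotometrically, in triplicate. MIC is the lowest concentration with complete inhibition.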

Pichia norvegensis = experiment: Antifungal activity against Candida mycoderma after 24 hrs by microbroth dilution method; format: functional
Aspergillus flavus = experiment: Antifungal activity against Aspergillus flavus ATCC 96918 after 24 hrs by microbroth dilution method
Streptococcus pneumoniae = experiment: Antibacterial activity against Streptococcus pneumoniae by two-fold serial dilution method; format: functional; outline: as §1
Calf thymus DNA = experiment: Binding affinity to calf thymus DNA by UV-vis spectroscopy; format: nucleic-acid assay; conditions: Bos taurus
Outline: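 Calf thymus DNA held at a fixed concentration and titrated with increasing amounts of the compound. UV-vis absorption spectra were recorded at room temperature in 1.0 cm quartz cells, following the DNA band at 260 nm.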

Row | Compound | MIC (Bacillus spizizenii) [µg/mL] | MIC [1] [µg/mL] | MIC (Cyberlindnera jadinii) [µg/mL] | MIC (Pichia norvegensis) [µg/mL] | MIC (Aspergillus flavus) [µg/mL] | MIC (Streptococcus pneumoniae) [µg/mL] | Activity (Calf thymus DNA)
1 | CCOC(=O)c1cn(CC2CO2)c2c(Cl)cc(Cl)cc2c1=O (racemic) | 2 (≈ 5.84 µM) | 2 (≈ 5.84 µM) | 512 (≈ 1500 µM) | 1 (≈ 2.92 µM) | 512 (≈ 1500 µM) | – | –
2 | CCOC(=O)c1cn(CC2CO2)c2cc(C(F)(F)F)ccc2c1=O (racemic) | 31 (≈ 90.8 µM) | 2 (≈ 5.86 µM) | 512 (≈ 1500 µM) | 32 (≈ 93.8 µM) | 512 (≈ 1500 µM) | – | –
3 | CCOC(=O)c1cn(CC2CO2)c2c(F)cccc2c1=O (racemic) | 32 (≈ 110 µM) | 2 (≈ 6.87 µM) | 512 (≈ 1760 µM) | 64 (≈ 220 µM) | 512 (≈ 1760 µM) | – | –
4 | CCn1cc(C(=O)O)c(=O)c2cc(F)c(N3CCNCC3)cc21 [NORFLOXACIN] | 1 (≈ 3.13 µM) | 4 (≈ 12.5 µM) | – | – | – | 1 (≈ 3.13 µM) | Active
